Test results: ChEMBL document CHEMBL1152321, “Recent advances in the chemistry and biology of new generation taxoids” (J Nat Prod, 2009)
Active and inactive are the calls of the source. The calls are words filed in the database; no cut-off is given here.

Legend:
[1] = Cytotoxicity against human paclitaxel and cyclosporine-resistant A2780TC1 cells overexpressing class 3 beta-tubulin after 72 hrs; assay type: functional, cell-based; conditions: A2780TC1, 72 h
[2] = Cytotoxicity against human paclitaxel and cyclosporine-resistant A2780TC3 cells overexpressing class 3 beta-tubulin after 72 hrs; assay type: functional, cell-based; conditions: A2780TC3, 72 h
A2780 [3] = test: Cytotoxicity against human topotecan-resistant A2780 cells after 72 hrs; assay type: functional, cell-based; conditions: A2780, 72 h
A2780 [4] = test: Resistance factor, ratio of IC50 for paclitaxel and cyclosporine-resistant human A2780TC3 cells overexpressing class 3 beta-tubulin to IC50 for wild type human A2780 cells; assay type: functional
[5] = Activity ratio of compound IC50 to paclitaxel IC50 for paclitaxel and cyclosporine-resistant human A2780TC3 cells overexpressing class 3 beta-tubulin; assay type: functional
[6] = Cytotoxicity against human A2780/ADR cells after 72 hrs; assay type: functional, cell-based
A2780 [7] = test: Cytotoxicity against human cisplatin-resistant A2780 cells after 72 hrs; assay type: functional, cell-based; conditions: A2780, 72 h
A2780 [8] = test: Cytotoxicity against human wild type A2780 cells after 72 hrs; assay type: functional, cell-based; conditions: A2780, 72 h
DLD-1 [9] = test: Antitumor activity against human DLD1 cells expressing P-glycoprotein xenografted in SCID mouse assessed as tumor growth delay at 10 mg/kg, iv administered on day 5, 8, 11 post tumor implantation; assay type: functional
Summary of the method: (§1)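 SCID mice carrying subcutaneous Pgp+ DLD-1 human colon tumours were dosed i.v. q3d×3 on days 5, 8 and 11 after implant, in Tween/EtOH vehicle, with vehicle and untreated control groups. Growth delay was compared with controls by Cox-Mantel test. Cures were mice with no palpable tumour on day 167. Toxicity was counted as death or more than 20% body-weight loss.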

DLD-1 [10] = test: Antitumor activity against human DLD1 cells expressing P-glycoprotein xenografted in SCID mouse assessed as tumor growth delay at 40 mg/kg, iv administered on day 5, 8, 11 post tumor implantation; assay type: functional; summary of the method: as §1
DLD-1 [11] = test: Antitumor activity against human DLD1 cells expressing P-glycoprotein xenografted in SCID mouse assessed as no palpable tumors at 10 mg/kg, iv administered on day 5, 8, 11 post tumor implantation measured on day 167; assay type: functional, organism-based; design: dose 10 mg/kg; summary of the method: as §1
DLD-1 [12] = test: Antitumor activity against human DLD1 cells expressing P-glycoprotein xenografted in SCID mouse assessed as tumor growth delay at 20 mg/kg, iv administered on day 5, 8, 11 post tumor implantation; assay type: functional; summary of the method: as §1
[13] = Cytotoxicity against human primary pancreatic ductal cells up to 10 uM; assay type: cell-based
DLD-1 [14] = test: Antitumor activity against human DLD1 cells expressing P-glycoprotein xenografted in SCID mouse assessed as no palpable tumors at 20 mg/kg, iv administered on day 5, 8, 11 post tumor implantation measured on day 167; assay type: functional, organism-based; design: dose 20 mg/kg; summary of the method: as §1
Mus musculus [15] = organism: Mus musculus; test: Toxicity in SCID mouse assessed as decrease in body weight after day 15 to day 20; assay type: organism-based; design: scale not given: the % may be the effect or the level left; conditions: in vivo
[16] = Induction of tubulin polymerization at 10 uM in presence of Ca2+
[17] = Cytotoxicity against human LCC-6 cells expressing P-glycoprotein after 72 hrs; assay type: functional, cell-based; conditions: LCC-6, 72 h
MCF7 [18] = test: Cytotoxicity against P-glycoprotein deficient wild type human MCF7 cells after 72 hrs; assay type: functional, cell-based; conditions: MCF7, 72 h
[19] = Cytotoxicity against multidrug-resistant human NCI/ADR cells after 72 hrs; assay type: functional, cell-based; conditions: NCI/ADR-RES
[20] = Induction of tubulin polymerization at 10 uM in absence of GTP
[21] = Cytotoxicity against P-glycoprotein deficient wild type human LCC-6 cells after 72 hrs; assay type: functional, cell-based; conditions: LCC-6, 72 h
HT-29 = test: Cytotoxicity against human HT-29 cells after 72 hrs; assay type: functional, cell-based; conditions: HT-29, 72 h
NCI-H460 = test: Cytotoxicity against human H460 cells after 72 hrs; assay type: functional, cell-based; conditions: NCI-H460, 72 h
PANC-1 = test: Cytotoxicity against human PANC1 cells expressing mdr1, mrp1, mrp2, lrp genes after 72 hrs; assay type: functional, cell-based; conditions: PANC-1, 72 h
Mus musculus [22] = test: Toxicity in SCID mouse xenografted with human DLD1 cells assessed as decrease in body weight at 20 mg/kg, iv administered on day 5, 8, 11 post tumor implantation; assay type: organism-based, DLD-1; design: dose 20 mg/kg, route intravenous; conditions: in vivo
A2780 [23] = test: Resistance factor, […] harboring point mutation in beta-tubulin; assay type: functional
[24] = Resistance factor, ratio of IC50 for human LCC-6 cells expressing P-glycoprotein to IC50 for P-glycoprotein deficient wild type human LCC-6 cells; assay type: functional; design: reference not given here
MCF7 [25] = test: Resistance factor, ratio of IC50 for P-glycoprotein deficient wild type human MCF7 cells to IC50 for multidrug-resistant human NCI/ADR cells; assay type: functional

| SMILES | IC50 [1] [nM] | IC50 [2] [nM] | IC50 (A2780 [3]) [nM] | Ratio IC50 (A2780 [4]) | Ratio IC50 [5] | IC50 [6] [nM] | IC50 (A2780 [7]) [nM] | IC50 (A2780 [8]) [nM] | Activity (DLD-1 [12]) [days] | Activity (DLD-1 [14]) | IC50 [17] [nM] | IC50 [21] [nM] | other results |
| --- | --- | --- | --- | --- | --- | --- | --- | --- | --- | --- | --- | --- | --- |
| CC(=O)O[C@@]1(C2/C(C)=C(/O)C(=O)C3=C(C)[C@@H](OC(=O)[C@H](O)[C@H](CC(C)C)NC(=O)OC(C)(C)C)C[C@@](O)([C@H]2OC(=O)c2ccccc2)C3(C)C)CO[C@@H]1CCO (stereo partly specified) | 2060 | 2240 | 27.5 | 129 | 8 | 2620 | 16.8 | 17.4 | – | – | – | – | – |
| CC(=O)O[C@@]12CO[C@@H]1C[C@H](O)[C@@]1(C)C(=O)[C@H](OC(=O)C3CC3)C3=C(C)[C@@H](OC(=O)[C@H](O)[C@H](C=C(C)C)NC(=O)OC(C)(C)C)C[C@@](O)([C@@H](OC(=O)c4ccccc4)[C@H]21)C3(C)C | – | – | – | – | – | – | – | – | >150 | Active | – | – | Activity (DLD-1 [9]): 37 days; Activity (DLD-1 [10]): >150 days; Activity (DLD-1 [11]): inactive; Activity [13]: Not Active; Activity (Mus musculus [15]): 3% |
| CC(=O)O[C@H]1C(=O)[C@@]2(C)[C@H]([C@H](OC(=O)c3ccccc3)[C@]3(O)[C@H]4OCC/C=C/c5ccccc5C(=O)N[C@@H](c5ccccc5)[C@@H](O)C(=O)O[C@@H]4C(C)=C1C3(C)C)[C@]1(OC(C)=O)CO[C@@H]1C[C@@H]2O | – | – | – | – | – | – | – | 31 | – | – | 129 | 2.09 | inhibition [16]: Active; IC50 (MCF7 [18]): 3.49 nM; IC50 [19]: 183 nM; inhibition [20]: Active; IC50 (HT-29): 17 nM |
| CC(=O)O[C@H]1C(=O)[C@@]2(C)[C@H]([C@H](OC(=O)c3ccccc3)[C@]3(O)C[C@H](OC(=O)[C@H](O)[C@@H](NC(=O)c4ccccc4)c4ccccc4)C(C)=C1C3(C)C)[C@]1(OC(C)=O)CO[C@@H]1C[C@@H]2O [PACLITAXEL] | – | 17800 | 7.2 | – | – | – | 2.2 | 1.7 | 8 | inactive | 110 | 2.45 | IC50 (NCI-H460): 4.9 nM; IC50 (PANC-1): 25.7 nM; Activity (Mus musculus [22]): Non-toxic |
| CCC(=O)O[C@H]1C(=O)[C@@]2(C)[C@H]([C@H](OC(=O)c3cccc(OC)c3)[C@]3(O)C[C@H](OC(=O)[C@H](O)[C@H](C=C(C)C)NC(=O)OC(C)(C)C)C(C)=C1C3(C)C)[C@]1(OC(C)=O)CO[C@@H]1C[C@@H]2O | – | – | – | – | – | – | – | – | – | – | – | 1 | Ratio (A2780 [23]): 5.1; Ratio [24]: 0.9; Ratio (MCF7 [25]): 0.92 |
| CC(=O)O[C@@]1([C@@H]2/C(C)=C(/O)C(=O)C3=C(C)[C@@H](OC(=O)[C@H](O)[C@H](CC(C)C)NC(=O)OC(C)(C)C)C[C@@](O)([C@H]2OC(=O)c2cccc(F)c2)C3(C)C)CO[C@H]1CCO | 1500 | 460 | 12.8 | 41 | 39 | 3730 | 11.8 | 11.1 | – | – | – | – | – |
